We go through 21 compounds from ChEMBL document CHEMBL4177624, “Rationally designed hecogenin thiosemicarbazone analogs as novel MEK inhibitors for the control of breast malignancies” (Bioorg Med Chem, 2017).

Format in all cases: functional, cell-based
The test system of test [1] is MCF7. Description: Antiproliferative activity against human MCF7 cells after 72 hrs by MTT assay. To be noted: MCF7, 72 h. The gist of the method:
(§1)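 Six human breast carcinoma lines of differing molecular and phenotypic character were each exposed to a range of concentrations for 72 h. Proliferation was read by MTT. Results are given as mean percent viability, with IC₅₀ ± SEM calculated per cell line.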
In general terms: Formazan colour is commonly taken as a measure of viable cells.

The subject of test [2] is BT-474. Description: Antiproliferative activity against human BT474 cells after 72 hrs by MTT assay. Particulars: BT-474, 72 h. The method, boiled down: as §1
Test [3] concerns MDA-MB-468. Description: Antiproliferative activity against human MDA-MB-468 cells after 72 hrs by MTT assay. Particulars: MDA-MB-468, 72 h. The method, boiled down:
as §1

The subject of test [4] is SK-BR-3. Briefly: Antiproliferative activity against human SKBR3 cells after 72 hrs by MTT assay. Particulars: SK-BR-3, 72 h. The gist of the method:
as §1

The subject of test [5] is T47D. Briefly: Antiproliferative activity against human T47D cells after 72 hrs by MTT assay. The gist of the method: as §1
Test [6] concerns MDA-MB-231. Description: Antiproliferative activity against human MDA-MB-231 cells after 72 hrs by MTT assay. To be noted: MDA-MB-231, 72 h. The gist of the method:
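MDA-MB-231 triple-negative breast cancer cells were exposed to a range of concentrations for 72 h. Proliferation was read by MTT. Results are given as mean percent viability versus concentration, with IC₅₀ ± SEM calculated from the curve.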

As for `C[C@@H]1CC[C@@]2(OC1)O[C@H]1C[C@H]3[C@@H]4CC[C@H]5C[C@@H](OC(=O)c6ccccc6Cl)CC[C@]5(C)[C@H]4CC(=O)[C@]3(C)[C@H]1[C@@H]2C`, the IC50 in test [1], in test [2], in test [3], in test [4], in test [5] and in test [6] was greater than 40 µM throughout.

In the case of `COc1ccccc1C(=O)O[C@H]1CC[C@@]2(C)[C@@H](CC[C@@H]3[C@@H]2CC(=O)[C@]2(C)[C@@H]4[C@H](C[C@@H]32)O[C@]2(CC[C@@H](C)CO2)[C@H]4C)C1`, the IC50 in test [1], in test [2], in test [3], in test [4], in test [5] and in test [6] was greater than 40 µM each time.

As for `C[C@@H]1CC[C@@]2(OC1)O[C@H]1C[C@H]3[C@@H]4CC[C@H]5C[C@@H](O)CC[C@]5(C)[C@H]4C/C(=N\NC(=S)Nc4cc(C(F)(F)F)cc(C(F)(F)F)c4)[C@]3(C)[C@H]1[C@@H]2C`, the IC50 (in general, the midpoint of a concentration-inhibition curve) in test [1] is 8 µM; in test [2], 10.8 µM; in test [3] it was 8.2 µM; in test [4] it was 8.6 µM; in test [5], 11 µM; in test [6], 7.3 µM.

With `C[C@@H]1CC[C@@]2(OC1)O[C@H]1C[C@H]3[C@@H]4CC[C@H]5C[C@@H](O)CC[C@]5(C)[C@H]4C/C(=N\NC(=S)Nc4ccc5c(c4)OCO5)[C@]3(C)[C@H]1[C@@H]2C`, the IC50 in test [1] is 5.3 µM; in test [2] it was 7.5 µM; in test [3], 5.9 µM; in test [4], 6.2 µM; in test [5], 7.8 µM; in test [6], 5.5 µM.

Consider `C[C@@H]1CC[C@@]2(OC1)O[C@H]1C[C@H]3[C@@H]4CC[C@H]5C[C@@H](O)CC[C@]5(C)[C@H]4C/C(=N\NC(=S)Nc4ccccc4Cl)[C@]3(C)[C@H]1[C@@H]2C`, for which the IC50 in test [1] turned out to be 5.9 µM; in test [2], 6.5 µM; in test [3], 6.2 µM; in test [4], 5.7 µM; in test [5] it was 7 µM; in test [6] it was 5.5 µM.

As to `Cc1ccc(NC(=S)N/N=C2\C[C@H]3[C@@H](CC[C@H]4C[C@@H](O)CC[C@@]43C)[C@@H]3C[C@@H]4O[C@]5(CC[C@@H](C)CO5)[C@@H](C)[C@@H]4[C@@]23C)c(C)c1`, the IC50 in test [1] worked out at 3 µM; in test [2], 3.7 µM; in test [3], 3.8 µM; in test [4], 4.2 µM; in test [5], 5.2 µM; in test [6] it was 2.7 µM.

`C[C@@H]1CC[C@@]2(OC1)O[C@H]1C[C@H]3[C@@H]4CC[C@H]5C[C@@H](O)CC[C@]5(C)[C@H]4C/C(=N\NC(=S)Nc4ccc(Cl)cc4)[C@]3(C)[C@H]1[C@@H]2C`: the IC50 in test [1] was 12 µM; in test [2], 11.8 µM; in test [3] it was 12.8 µM; in test [4] it was 14.8 µM; in test [5] it was 15.1 µM; in test [6], 11.5 µM.

With `C[C@@H]1CC[C@@]2(OC1)O[C@H]1C[C@H]3[C@@H]4CC[C@H]5C[C@@H](O)CC[C@]5(C)[C@H]4C/C(=N\NC(=S)Nc4ccc(C(F)(F)F)cc4)[C@]3(C)[C@H]1[C@@H]2C`, the IC50 stood at 3.7 µM in test [1]; 4.4 µM in test [2]; 3.9 µM in test [3]; 4 µM in test [4]; 3.8 µM in test [5]; 3.2 µM in test [6].

`C[C@@H]1CC[C@@]2(OC1)O[C@H]1C[C@H]3[C@@H]4CC[C@H]5C[C@@H](O)CC[C@]5(C)[C@H]4C/C(=N\NC(=O)Nc4ccc(Cl)cc4)[C@]3(C)[C@H]1[C@@H]2C`: the IC50 in test [1] was 9.1 µM; in test [2] it was 9.8 µM; in test [3], 11.3 µM; in test [4] it was 9 µM; in test [5], 12 µM; in test [6], 8.5 µM.

`C[C@@H]1CC[C@@]2(OC1)O[C@H]1C[C@H]3[C@@H]4CC[C@H]5C[C@@H](OC(=O)c6cccc(C(F)(F)F)c6)CC[C@]5(C)[C@H]4CC(=O)[C@]3(C)[C@H]1[C@@H]2C`: the IC50 in test [1], in test [2], in test [3], in test [4], in test [5] and in test [6] was greater than 40 µM throughout.

For the compound `Cc1ccc(NC(=S)N/N=C2\C[C@H]3[C@@H](CC[C@H]4C[C@@H](O)CC[C@@]43C)[C@@H]3C[C@@H]4O[C@]5(CC[C@@H](C)CO5)[C@@H](C)[C@@H]4[C@@]23C)cc1`, the IC50 in test [1] is 3.7 µM; in test [2], 4.5 µM; in test [3], 4 µM; in test [4] it was 3.8 µM; in test [5], 6.1 µM; in test [6], 3.1 µM.

With `C[C@@H]1CC[C@@]2(OC1)O[C@H]1C[C@H]3[C@@H]4CC[C@H]5C[C@@H](O)CC[C@]5(C)[C@H]4C/C(=N\NC(=S)Nc4c(Cl)cccc4Cl)[C@]3(C)[C@H]1[C@@H]2C`, the IC50 in test [1] came out at 6.4 µM; in test [2] it was 6.9 µM; in test [3] it was 7.3 µM; in test [4], 9 µM; in test [5], 10.4 µM; in test [6] it was 6 µM.

In the case of `C[C@@H]1CC[C@@]2(OC1)O[C@H]1C[C@H]3[C@@H]4CC[C@H]5C[C@@H](O)CC[C@]5(C)[C@H]4C/C(=N\NC(=S)Nc4ccc(F)cc4)[C@]3(C)[C@H]1[C@@H]2C`, the IC50 in test [1] is 4 µM; in test [2], 6.3 µM; in test [3], 4.2 µM; in test [4], 4.5 µM; in test [5], 5.9 µM; in test [6], 5 µM.

Take `COc1ccccc1NC(=S)N/N=C1\C[C@H]2[C@@H](CC[C@H]3C[C@@H](O)CC[C@@]32C)[C@@H]2C[C@@H]3O[C@]4(CC[C@@H](C)CO4)[C@@H](C)[C@@H]3[C@@]12C`: the IC50 in test [1] worked out at 7.1 µM; in test [2] it was 8.8 µM; in test [3], 7.5 µM; in test [4], 7.5 µM; in test [5], 10.2 µM; in test [6], 6.8 µM.

As for `C[C@@H]1CC[C@@]2(OC1)O[C@H]1C[C@H]3[C@@H]4CC[C@H]5C[C@@H](O)CC[C@]5(C)[C@H]4C/C(=N\NC(=S)Nc4ccccc4)[C@]3(C)[C@H]1[C@@H]2C`, the IC50 in test [1] came to 8 µM; in test [2], 9.3 µM; in test [3] it was 8.4 µM; in test [4] it was 9.1 µM; in test [5], 10.3 µM; in test [6] it was 7.8 µM.

In the case of `C[C@@H]1CC[C@@]2(OC1)O[C@H]1C[C@H]3[C@@H]4CC[C@H]5C[C@@H](OC(=O)c6ccc(F)cc6)CC[C@]5(C)[C@H]4CC(=O)[C@]3(C)[C@H]1[C@@H]2C`, the IC50 stood at 28 µM in test [1]; 30 µM in test [2]; 33.4 µM in test [3]; 36 µM in test [4]; 29 µM in test [5]; 27 µM in test [6].

Regarding `COc1ccc(NC(=S)N/N=C2\C[C@H]3[C@@H](CC[C@H]4C[C@@H](O)CC[C@@]43C)[C@@H]3C[C@@H]4O[C@]5(CC[C@@H](C)CO5)[C@@H](C)[C@@H]4[C@@]23C)cc1`, the IC50 came out at 10.1 µM in test [1]; 10.9 µM in test [2]; 11.2 µM in test [3]; 11.5 µM in test [4]; 14.2 µM in test [5]; 9.5 µM in test [6].

For `CCc1ccccc1NC(=S)N/N=C1\C[C@H]2[C@@H](CC[C@H]3C[C@@H](O)CC[C@@]32C)[C@@H]2C[C@@H]3O[C@]4(CC[C@@H](C)CO4)[C@@H](C)[C@@H]3[C@@]12C`, the IC50 worked out at 5 µM in test [1]; 8.3 µM in test [2]; 5.8 µM in test [3]; 4.7 µM in test [4]; 8.8 µM in test [5]; 3.8 µM in test [6].

With `C[C@@H]1CC[C@@]2(OC1)O[C@H]1C[C@H]3[C@@H]4CC[C@H]5C[C@@H](O)CC[C@]5(C)[C@H]4C/C(=N\NC(=S)Nc4ccc([N+](=O)[O-])cc4)[C@]3(C)[C@H]1[C@@H]2C`, the IC50 in test [1] is 7.5 µM; in test [2], 10.3 µM; in test [3], 8 µM; in test [4], 7.9 µM; in test [5], 11.5 µM; in test [6], 7.3 µM.

Regarding `C[C@@H]1CC[C@@]2(OC1)O[C@H]1C[C@H]3[C@@H]4CC[C@H]5C[C@@H](OC(=O)c6ccccc6)CC[C@]5(C)[C@H]4CC(=O)[C@]3(C)[C@H]1[C@@H]2C`, the IC50 turned out to be 30.3 µM in test [1]; 36.3 µM in test [2]; 34.2 µM in test [3]; 33.4 µM in test [4]; 37.8 µM in test [5]; 29.1 µM in test [6].

Take `C[C@@H]1CC[C@@]2(OC1)O[C@H]1C[C@H]3[C@@H]4CC[C@H]5C[C@@H](O)CC[C@]5(C)[C@H]4C/C(=N\NC(=O)Nc4ccccc4)[C@]3(C)[C@H]1[C@@H]2C`: the IC50 stood at 10.4 µM in test [1]; 11.9 µM in test [2]; 11.9 µM in test [3]; 12 µM in test [4]; 13.5 µM in test [5]; 9.2 µM in test [6].
